Test results taken from ChEMBL document CHEMBL2440012, “Design, synthesis and anticonvulsant properties of new N-Mannich bases derived from 3-phenylpyrrolidine-2,5-diones” (Bioorg Med Chem, 2013).
Activity calls are given as the source filed them. The rule behind the calls is not given here.

Each molecule was assayed on Mus musculus (assay: Anticonvulsant activity in albino CF1 mouse assessed as assessed as protection against 6 Hz psychomotor seizure at 100 mg/kg, ip after 4 hrs by minimal clonic seizure test). Conditions: route intraperitoneal.
Assay type: functional
How it was run: (§1)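 Male CF-1 mice, groups of four, dosed ip in 0.5% methylcellulose/water suspension, then challenged by 6-Hz corneal stimulation at 32 mA (0.2 ms pulses, 3 s, constant current) at 0.25, 0.5, 1, 2 or 4 h; count of mice out of four protected from stunned posture/clonic seizure.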

SMILES | Activity
O=C1CC(c2ccc(Cl)cc2)C(=O)N1CN1CCC(Cc2ccccc2)CC1 (racemic) | 25%

These molecules were tested on Rattus norvegicus (assay: Anticonvulsant activity in albino Sprague-Dawley rat assessed as protection against maximal electroshock-induced seizures at 30 mg/kg, po measured after 0.5 hr). Conditions: not given.
Assay type: functional
How it was run: (§2)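 Male Sprague-Dawley rats, four per group, dosed p.o. at 30 mg/kg in 0.5% methylcellulose/water suspension; MES test at 0.25, 0.5, 1, 2 and 4 h, motor impairment examined in parallel; number of rats out of four protected.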

SMILES | Activity
O=C1CC(c2cccc(Cl)c2)C(=O)N1CN1CCC(Cc2ccccc2)CC1 (racemic) | inactive
O=C1CC(c2cccc(Cl)c2)C(=O)N1CN1CCOCC1 (racemic) | 50%
O=C1CC(c2cccc(Cl)c2)C(=O)N1CN1CCN(c2ncccn2)CC1 (racemic) | inactive

These molecules were tested on Mus musculus (assay: Anticonvulsant activity in albino CF1 mouse assessed as protection against maximal electroshock-induced seizures at 300 mg/kg, ip measured after 4 hrs). Conditions: not given.
Assay type: functional, organism-based
Design: dose 300 mg/kg
How it was run: (§3)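 Male CF-1 mice given ip suspension in 0.5% methylcellulose/water at 30, 100 and 300 mg/kg; MES, scPTZ (pentylenetetrazole 85 mg/kg sc, CD97 dose for clonic seizures ≥5 s) and rotarod (inability to hold balance 1 min in each of three trials) assessed at 0.5 and 4 h; value is minimum dose active in half or more animals.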

SMILES | Activity
O=C1CC(c2ccc(Cl)cc2)C(=O)N1CN1CCN(c2ncccn2)CC1 (racemic) | inactive
O=C1CC(c2ccccc2Cl)C(=O)N1CN1CCN(c2ccccc2Cl)CC1 (racemic) | inactive

What follows are molecules tested on Mus musculus (assay: Anticonvulsant activity in ip dosed albino CF1 mouse assessed as protection against maximal electroshock-induced seizures in half or more animals measured after 0.5 hr). Conditions: read-out: MED.
Assay type: functional
How it was run: as §3

SMILES | minimal effective dose
O=C1CC(c2cccc(Cl)c2)C(=O)N1CN1CCC(Cc2ccccc2)CC1 (racemic) | 300 mg/kg
O=C1CC(c2cccc(Cl)c2)C(=O)N1CN1CCOCC1 (racemic) | 100 mg/kg

These molecules were tested on Mus musculus (assay: Anticonvulsant activity in albino CF1 mouse assessed as protection against subcutaneous pentylenetetrazole-induced convulsion at 300 mg/kg, ip measured after 0.5 hrs). Conditions: not given.
Assay type: functional, organism-based
Design: dose 300 mg/kg
How it was run: as §3

SMILES | Activity
O=C1CC(c2cccc(Cl)c2)C(=O)N1CN1CCC(Cc2ccccc2)CC1 (racemic) | inactive
O=C1CC(c2cccc(Cl)c2)C(=O)N1CN1CCOCC1 (racemic) | inactive
O=C1CC(c2ccc(Cl)cc2)C(=O)N1CN1CCN(c2ncccn2)CC1 (racemic) | inactive
O=C1CC(c2ccc(Cl)cc2)C(=O)N1CN1CCC(Cc2ccccc2)CC1 (racemic) | inactive
O=C1CC(c2ccccc2Cl)C(=O)N1CN1CCN(c2ccccc2Cl)CC1 (racemic) | inactive
O=C1CC(c2cccc(Cl)c2)C(=O)N1CN1CCN(c2ncccn2)CC1 (racemic) | inactive

What follows are molecules tested on Mus musculus (assay: Anticonvulsant activity in albino CF1 mouse assessed as protection against maximal electroshock-induced seizures at 300 mg/kg, ip measured after 0.5 hr). Conditions: not given.
Assay type: functional, organism-based
Design: dose 300 mg/kg
How it was run: as §3

SMILES | Activity
O=C1CC(c2ccc(Cl)cc2)C(=O)N1CN1CCN(c2ncccn2)CC1 (racemic) | inactive
O=C1CC(c2ccc(Cl)cc2)C(=O)N1CN1CCC(Cc2ccccc2)CC1 (racemic) | inactive
O=C1CC(c2ccccc2Cl)C(=O)N1CN1CCN(c2ccccc2Cl)CC1 (racemic) | inactive
O=C1CC(c2cccc(Cl)c2)C(=O)N1CN1CCN(c2ncccn2)CC1 (racemic) | inactive

What follows are molecules tested on Mus musculus (assay: Anticonvulsant activity in albino CF1 mouse assessed as assessed as protection against 6 Hz psychomotor seizure at 100 mg/kg, ip after 0.25 hr by minimal clonic seizure test). Conditions: route intraperitoneal.
Assay type: functional
How it was run: as §1

SMILES | Activity
O=C1CC(c2ccc(Cl)cc2)C(=O)N1CN1CCC(Cc2ccccc2)CC1 (racemic) | 0%

What follows are molecules tested on Mus musculus (assay: Neurotoxicity in albino CF1 mouse assessed as minimum motor impairment at 300 mg/kg, ip measured after 0.5 hr by rotorod test). Conditions: in vivo.
Assay type: toxicity, organism-based
Design: dose 300 mg/kg, route intraperitoneal
How it was run: as §3

SMILES | Activity
O=C1CC(c2cccc(Cl)c2)C(=O)N1CN1CCC(Cc2ccccc2)CC1 (racemic) | Non-toxic
O=C1CC(c2ccc(Cl)cc2)C(=O)N1CN1CCC(Cc2ccccc2)CC1 (racemic) | Non-toxic
O=C1CC(c2ccccc2Cl)C(=O)N1CN1CCN(c2ccccc2Cl)CC1 (racemic) | Non-toxic
O=C1CC(c2cccc(Cl)c2)C(=O)N1CN1CCN(c2ncccn2)CC1 (racemic) | Non-toxic

What follows are molecules tested on Rattus norvegicus (assay: Anticonvulsant activity in albino Sprague-Dawley rat assessed as protection against maximal electroshock-induced seizures at 30 mg/kg, po measured after 4 hrs). Conditions: not given.
Assay type: functional
How it was run: as §2

SMILES | Activity
O=C1CC(c2cccc(Cl)c2)C(=O)N1CN1CCC(Cc2ccccc2)CC1 (racemic) | inactive
O=C1CC(c2cccc(Cl)c2)C(=O)N1CN1CCOCC1 (racemic) | 50%
O=C1CC(c2cccc(Cl)c2)C(=O)N1CN1CCN(c2ncccn2)CC1 (racemic) | inactive

What follows are molecules tested on Mus musculus (assay: Neurotoxicity in ip dosed albino CF1 mouse assessed as minimum motor impairment in half or more animals measured after 0.5 hrs by rotorod test). Conditions: in vivo.
Assay type: toxicity, organism-based
How it was run: as §3

SMILES | MED
O=C1CC(c2cccc(Cl)c2)C(=O)N1CN1CCOCC1 (racemic) | 300 mg/kg
O=C1CC(c2ccc(Cl)cc2)C(=O)N1CN1CCN(c2ncccn2)CC1 (racemic) | 300 mg/kg

Each molecule was assayed on Mus musculus (assay: Neurotoxicity in albino CF1 mouse assessed as minimum motor impairment at 300 mg/kg, ip measured after 4 hrs by rotorod test). Conditions: in vivo.
Assay type: toxicity, organism-based
Design: dose 300 mg/kg, route intraperitoneal
How it was run: as §3

SMILES | Activity
O=C1CC(c2cccc(Cl)c2)C(=O)N1CN1CCC(Cc2ccccc2)CC1 (racemic) | Non-toxic
O=C1CC(c2cccc(Cl)c2)C(=O)N1CN1CCOCC1 (racemic) | Non-toxic
O=C1CC(c2ccc(Cl)cc2)C(=O)N1CN1CCN(c2ncccn2)CC1 (racemic) | Non-toxic
O=C1CC(c2ccc(Cl)cc2)C(=O)N1CN1CCC(Cc2ccccc2)CC1 (racemic) | Non-toxic
O=C1CC(c2ccccc2Cl)C(=O)N1CN1CCN(c2ccccc2Cl)CC1 (racemic) | Non-toxic
O=C1CC(c2cccc(Cl)c2)C(=O)N1CN1CCN(c2ncccn2)CC1 (racemic) | Non-toxic

What follows are molecules tested on Mus musculus (assay: Anticonvulsant activity in albino CF1 mouse assessed as assessed as protection against 6 Hz psychomotor seizure at 100 mg/kg, ip after 1 hr by minimal clonic seizure test). Conditions: route intraperitoneal.
Assay type: functional
How it was run: as §1

SMILES | Activity
O=C1CC(c2ccc(Cl)cc2)C(=O)N1CN1CCC(Cc2ccccc2)CC1 (racemic) | 0%

These molecules were tested on Mus musculus (assay: Anticonvulsant activity in albino CF1 mouse assessed as assessed as protection against 6 Hz psychomotor seizure at 100 mg/kg, ip after 0.5 hr by minimal clonic seizure test). Conditions: route intraperitoneal.
Assay type: functional
How it was run: as §1

SMILES | Activity
O=C1CC(c2ccc(Cl)cc2)C(=O)N1CN1CCC(Cc2ccccc2)CC1 (racemic) | 0%

These molecules were tested on Rattus norvegicus (assay: Anticonvulsant activity in albino Sprague-Dawley rat assessed as protection against maximal electroshock-induced seizures at 30 mg/kg, po measured after 0.25 hr). Conditions: not given.
Assay type: functional
How it was run: as §2

SMILES | Activity
O=C1CC(c2cccc(Cl)c2)C(=O)N1CN1CCC(Cc2ccccc2)CC1 (racemic) | 50%
O=C1CC(c2cccc(Cl)c2)C(=O)N1CN1CCOCC1 (racemic) | inactive
O=C1CC(c2cccc(Cl)c2)C(=O)N1CN1CCN(c2ncccn2)CC1 (racemic) | inactive

The molecules below were run on Mus musculus (assay: Anticonvulsant activity in albino CF1 mouse assessed as assessed as protection against 6 Hz psychomotor seizure at 100 mg/kg, ip after 2 hrs by minimal clonic seizure test). Conditions: route intraperitoneal.
Assay type: functional
How it was run: as §1

SMILES | Activity
O=C1CC(c2ccc(Cl)cc2)C(=O)N1CN1CCC(Cc2ccccc2)CC1 (racemic) | 75%

Each molecule was assayed on Mus musculus (assay: Anticonvulsant activity in albino CF1 mouse assessed as protection against subcutaneous pentylenetetrazole-induced convulsion at 300 mg/kg, ip measured after 4 hrs). Conditions: not given.
Assay type: functional, organism-based
Design: dose 300 mg/kg
How it was run: as §3

SMILES | Activity
O=C1CC(c2cccc(Cl)c2)C(=O)N1CN1CCC(Cc2ccccc2)CC1 (racemic) | inactive
O=C1CC(c2cccc(Cl)c2)C(=O)N1CN1CCOCC1 (racemic) | inactive
O=C1CC(c2ccc(Cl)cc2)C(=O)N1CN1CCN(c2ncccn2)CC1 (racemic) | inactive
O=C1CC(c2ccc(Cl)cc2)C(=O)N1CN1CCC(Cc2ccccc2)CC1 (racemic) | inactive
O=C1CC(c2ccccc2Cl)C(=O)N1CN1CCN(c2ccccc2Cl)CC1 (racemic) | inactive
O=C1CC(c2cccc(Cl)c2)C(=O)N1CN1CCN(c2ncccn2)CC1 (racemic) | inactive

What follows are molecules tested on Mus musculus (assay: Anticonvulsant activity in ip dosed albino CF1 mouse assessed as protection against maximal electroshock-induced seizures in half or more animals measured after 4 hrs). Conditions: read-out: MED.
Assay type: functional
How it was run: as §3

SMILES | minimal effective dose
O=C1CC(c2cccc(Cl)c2)C(=O)N1CN1CCC(Cc2ccccc2)CC1 (racemic) | 100 mg/kg
O=C1CC(c2cccc(Cl)c2)C(=O)N1CN1CCOCC1 (racemic) | 100 mg/kg
O=C1CC(c2ccc(Cl)cc2)C(=O)N1CN1CCC(Cc2ccccc2)CC1 (racemic) | 100 mg/kg
O=C1CC(c2cccc(Cl)c2)C(=O)N1CN1CCN(c2ncccn2)CC1 (racemic) | 100 mg/kg

What follows are molecules tested on Rattus norvegicus (assay: Anticonvulsant activity in albino Sprague-Dawley rat assessed as protection against maximal electroshock-induced seizures at 30 mg/kg, po measured after 2 hrs). Conditions: not given.
Assay type: functional
How it was run: as §2

SMILES | Activity
O=C1CC(c2cccc(Cl)c2)C(=O)N1CN1CCC(Cc2ccccc2)CC1 (racemic) | 50%
O=C1CC(c2cccc(Cl)c2)C(=O)N1CN1CCOCC1 (racemic) | 50%
O=C1CC(c2cccc(Cl)c2)C(=O)N1CN1CCN(c2ncccn2)CC1 (racemic) | inactive

These molecules were tested on Rattus norvegicus (assay: Anticonvulsant activity in albino Sprague-Dawley rat assessed as protection against maximal electroshock-induced seizures at 30 mg/kg, po measured after 1 hr). Conditions: not given.
Assay type: functional
How it was run: as §2

SMILES | Activity
O=C1CC(c2cccc(Cl)c2)C(=O)N1CN1CCC(Cc2ccccc2)CC1 (racemic) | 25%
O=C1CC(c2cccc(Cl)c2)C(=O)N1CN1CCOCC1 (racemic) | 50%
O=C1CC(c2cccc(Cl)c2)C(=O)N1CN1CCN(c2ncccn2)CC1 (racemic) | inactive
